Consider one compound from ChEMBL document CHEMBL4411297, “Discovery, synthesis and anti-atherosclerotic activities of a novel selective sphingomyelin synthase 2 inhibitor” (Eur J Med Chem, 2019).

Molecules are shown by their SMILES.

Series [1] concerns Mus musculus. Briefly: Anti-atherosclerotic activity in apoE knockout mouse fed with western-type diet assessed as reduction in liver SMS activity at 12.5 mg/kg/day, ig for 7 weeks relative to control. The series is classed as functional. Set-up: scale not given: the % may be the effect or the level left. Put shortly: (§1)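 ApoE KO mice on Western-type diet, dosed by gavage at 12.5 or 40 mg/kg/day for 7 weeks, n = 10. Liver homogenized at 200 mg/ml in 50 mM Tris-HCl pH 7.4, 1 mM EDTA, 250 mM sucrose. C6-NBD-ceramide and DMPC added, incubated at 37 °C, quenched with ethanol. Product read by TLC or HPLC, relative to vehicle.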

Series [2] deals with T1, Phosphatidylcholine:ceramide cholinephosphotransferase 2 (Homo sapiens, UniProt Q8NHU3).
T1 sequence (Q8NHU3 whole entry): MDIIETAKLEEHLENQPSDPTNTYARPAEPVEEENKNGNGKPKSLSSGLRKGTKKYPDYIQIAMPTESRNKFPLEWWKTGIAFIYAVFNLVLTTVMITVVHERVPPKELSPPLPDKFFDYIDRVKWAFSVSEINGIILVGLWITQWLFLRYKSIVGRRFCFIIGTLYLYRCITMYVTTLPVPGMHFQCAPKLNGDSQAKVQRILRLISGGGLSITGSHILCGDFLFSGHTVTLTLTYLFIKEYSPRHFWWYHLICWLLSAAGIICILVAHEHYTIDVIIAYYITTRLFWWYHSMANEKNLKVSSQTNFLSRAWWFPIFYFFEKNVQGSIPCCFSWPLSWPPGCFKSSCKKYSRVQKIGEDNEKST
In words: (§2) Inhibition of purified SMS2 (unknown origin) using C6-NBD-Ceramide and DMPC as substrates preincubated for 5 mins followed by substrate addition and measured after 30 mins by TLC or HPLC method. Put shortly:
(§3)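 Purified SMS1 or SMS2 in DDM detergent buffer; inhibitor in DMSO pre-incubated 5 min at room temperature, then C6-NBD-ceramide and DMPC added, 30 min at 37 °C; ethanol quench, TLC or HPLC read-out. Activity expressed as percent of no-inhibitor vehicle; IC50 from ten (SMS1) or eight (SMS2) concentrations, mean ± SD, n = 3.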

Series [3] addresses T2, Phosphatidylcholine:ceramide cholinephosphotransferase 2 (Homo sapiens) (UniProt Q8NHU3).
T2 sequence (whole entry): T1 sequence (Q8NHU3 whole entry)
Described as §2. The essentials:
as §3

Series [4] concerns Mus musculus. Briefly: Effect on plasma AST level in apoE knockout mouse fed with western-type diet at 12.5 to 40 mg/kg/day, ig for 7 weeks. It counts as ADME, organism-based. To be noted: in vivo, po, 1176 h. The essentials:
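ApoE KO mice on Western-type diet, dosed by gavage at 12.5 or 40 mg/kg/day for 7 weeks, n = 10. Blood collected at 20 weeks of age. Plasma SM measured by a previously reported method. ALT and AST read on an automated biochemical analyzer.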

Series [5] can be described thus: AUC (0 to infinity) in C57BL/6J mouse at 100 mg/kg/day, ig by HPLC-MS/MS analysis. The series is classed as ADME, organism-based. Set-up: dose 100 mg/kg/day, route intragastric, time infinity. The conditions noted are these: in vivo, po. The essentials: (§4)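 Male C57BL/6J mice, six to eight weeks old, about 20 g, fasted 12 h with free water. Given a single intragastric dose of 25, 50 or 100 mg/kg in 10% DMSO/30% PEG-100/0.9% NaCl. Blood taken retro-orbitally at 5 min to 8 h. Plasma protein-precipitated with methanol plus internal standard, then HPLC-MS/MS on a C18 column. Noncompartmental analysis, n = 6.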

Series [6] concerns Mus musculus. In words: Effect on plasma AST levels in C57BL/6J mouse at 100 mg/kg/day, ig qd for 7 days measured on day 7. The series is classed as ADME, organism-based. To be noted: in vivo, po, 168 h. Put shortly:
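C57BL/6J mice dosed by gavage at 100 mg/kg once daily for 7 days. Plasma SM sampled on days 0, 3 and 7. Plasma ALT and AST measured on day 7 by automated analyzer. Compared with vehicle, n = 10.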

A short description of series [7]: Tmax in C57BL/6J mouse at 100 mg/kg/day, ig by HPLC-MS/MS analysis. It counts as ADME, organism-based. To be noted: in vivo, po. The essentials:
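Male C57BL/6J mice (6–8 weeks, ~20 g), fasted 12 h, given a single intragastric dose of 25, 50 or 100 mg/kg in 10% DMSO/30% PEG/0.9% NaCl. Retro-orbital blood at 5 min to 8 h; plasma protein-precipitated with methanol plus internal standard, assayed by LC-MS/MS; noncompartmental analysis. Mean ± SD, n = 6.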

In series [8] the test system is Mus musculus. In words: Anti-atherosclerotic activity in apoE knockout mouse fed with western-type diet assessed as reduction in CD4+/CD8+ cell ratio at 40 mg/kg/day, ig for 7 weeks by flow cytometric analysis relative to control. Set-up: scale not given: the % may be the effect or the level left. The series is classed as functional. Put shortly: (§5)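 ApoE KO mice started at 8 weeks old on Western-type diet for 6 weeks. Then dosed by gavage daily with vehicle, 12.5 or 40 mg/kg for 7 weeks with the diet continued, 10 mice per group. Blood single-cell suspensions stained with antibodies in PBS and analysed by flow cytometry. Mean ± SD, n = 5.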
(In general: A flow cytometer gives signals particle by particle.)

Series [9] is described as follows: Cmax in C57BL/6J mouse at 100 mg/kg/day, ig by HPLC-MS/MS analysis. To be noted: in vivo, po. The series is classed as ADME, organism-based. Set-up: dose 100 mg/kg/day, route intragastric. The essentials:
as §4

A short description of series [10]: Half life in C57BL/6J mouse at 25 mg/kg/day, ig by HPLC-MS/MS analysis. The series is classed as ADME, organism-based. To be noted: in vivo, po. The essentials: as §4
The nature of series [11]: Half life in C57BL/6J mouse at 100 mg/kg/day, ig by HPLC-MS/MS analysis. It counts as ADME, organism-based. To be noted: in vivo, po. The essentials:
as §4

In series [12] the test system is Mus musculus. In words: Anti-atherosclerotic activity in apoE knockout mouse fed with western-type diet assessed as reduction in CD11b+/Ly6C++/Ly6G+ dendritic cells at 40 mg/kg/day, ig for 7 weeks by flow cytometric analysis relative to control. It counts as functional. Set-up: scale not given: the % may be the effect or the level left. The essentials: as §5
Series [13] addresses T3, Phosphatidylcholine:ceramide cholinephosphotransferase 2 (Mus musculus) (UniProt Q9D4B1).
T3 sequence (whole entry): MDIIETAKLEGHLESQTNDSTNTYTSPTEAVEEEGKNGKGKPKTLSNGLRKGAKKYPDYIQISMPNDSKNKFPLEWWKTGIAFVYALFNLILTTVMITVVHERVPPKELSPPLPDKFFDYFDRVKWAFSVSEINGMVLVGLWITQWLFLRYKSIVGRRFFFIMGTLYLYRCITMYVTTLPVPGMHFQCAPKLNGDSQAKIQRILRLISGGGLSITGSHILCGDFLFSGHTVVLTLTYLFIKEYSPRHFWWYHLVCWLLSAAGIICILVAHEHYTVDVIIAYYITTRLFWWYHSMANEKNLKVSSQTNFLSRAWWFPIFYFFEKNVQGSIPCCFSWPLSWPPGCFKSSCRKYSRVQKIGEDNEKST
Briefly: Inhibition of SMS2 in C57BL/6J mouse bone marrow derived macrophages assessed as increase in [3H]-cholesterol efflux after 17 hrs by liquid scintillation analysis. The essentials: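 Bone marrow macrophages treated with inhibitor at various concentrations for 17 h, labeled with [³H]-cholesterol on acetylated LDL, equilibrated 1 h in DMEM/0.2% BSA, then given 50 µg/ml HDL; medium taken at 8 h. Efflux = medium radioactivity as percent of medium plus cell-lysate total, by scintillation counting.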

In series [14] the test system is Mus musculus. Briefly: Anti-atherosclerotic activity in apoE knockout mouse fed with western-type diet assessed as reduction in liver SMS activity at 40 mg/kg/day, ig for 7 weeks relative to control. The series is classed as functional. Set-up: scale not given: the % may be the effect or the level left. The essentials:
as §1

Turning to `CCc1ccccc1COc1ccccc1C(=O)Nc1cccnc1`, the Activity in the series on Mus musculus [1] is given as 35%; with Mus musculus [4], “Non-Toxic”; with Mus musculus [6], “Non-Toxic”; in the series with Mus musculus [8], 37%; in the series on Mus musculus [12], 43%; in the series with Mus musculus [14] it was 39%. For the same compound, half-maximal inhibition in [2] (IC50) required 91 nM. Besides, the inhibition result in [3] and in series [13] was “Dose-dependent effect” in each case. Further, the total exposure AUC(0-inf) – broadly, total exposure, with the tail of the curve extrapolated – in [5] came to 14500 ng·h/mL. Further, the Tmax (commonly the time from dosing to the highest level) in [7] came to 6 min. In series [9], the peak level (Cmax) was 14100 ng/mL. The half-life (in general, the time needed for the level to fall by half in the phase considered) is 3.22 h in [10] and 2.51 h in series [11].
